Reference: ChEMBL document CHEMBL1955854, “New retinoid derivatives as back-ups of Adarotene” (Bioorg Med Chem, 2012)

Columns and labels:
A-431 [1] = assay: Antitumor activity against human A431 cells xenografted in nude CD1 mouse assessed as tumor volume inhibition at 40 mg/kg, ip administered qd 3 times per week for 2 weeks relative to control; assay type: functional; settings: A-431, ip, 336 h, route intraperitoneal, read-out: TGI
Procedure, shortened: (§1)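 A431 epidermoid carcinoma cells (5 × 10⁶) from in vitro culture were injected s.c. into the right flank of CD1 nude mice on day 0, with 8 mice per group. Dosing began on day 3, at tumors of about 50 mm³, on a qdx3/wx2w schedule. Vehicle was 10% DMSO, 9% HPBCD and 14.4% PEG1000 in water. Tumor diameters were measured twice weekly by caliper, and TVI% was taken versus the vehicle group (Mann–Whitney).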

Plasma [2] = assay: Prodrug conversion in mouse plasma assessed as drug concentration at 3 hrs; assay type: ADME, cell-free
Procedure, shortened: (§2)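 Prodrugs already shown stable at pH 1.2, 6.8 and 7.4 were incubated in murine plasma and sampled over time up to 6 h. A parallel incubation used murine plasma pretreated with the esterase inhibitor PMSF (phenylmethyl sulfonyl fluoride).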

[3] = Chemical stability in aqueous buffer containing 5% DMSO and 5% tween 80 at pH 1.2 assessed as compound recovery in anoxic conditions after 12 hrs by UPLC analysis; assay type: physicochemical; settings: pH 1.2, 12 h
Procedure, shortened: (§3)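 Stability at 37 °C in aqueous buffer with 5% DMSO and 5% Tween 80 at pH 1.2, 6.8 or 7.4; percent recovery by HPLC/UPLC on BEH C18 column, water+0.1% TFA/acetonitrile gradient from 40% to 95% acetonitrile over 8 min, room temperature.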

Plasma [4] = assay: Prodrug conversion in mouse plasma assessed as drug concentration at 1 hr; assay type: ADME, cell-free; procedure, shortened: as §2
Mus musculus [5] = assay: Toxicity in nude CD1 mouse xenografted with human A431 cells assessed as body weight loss at 40 mg/kg, po administered qd 3 times per week for 2 weeks; assay type: organism-based, A-431; set-up: dose 40 mg/kg, route oral; settings: in vivo, 336 h
Procedure, shortened: (§4)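 CD1 nude mice bore s.c. A431 xenografts (5 × 10⁶ cells, right flank, 8 mice per group). Dosing started on day 3 on a qdx3/wx2w schedule, in vehicle of 10% DMSO, 9% HPBCD and 14.4% PEG1000 in water. Mice were weighed daily, and BWL% = 100 − (mean body weight day x / mean body weight day 1 × 100), with day 1 the first treatment day. The maximum BWL is reported.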

Mus musculus [6] = assay: Toxicity in nude CD1 mouse xenografted with human A431 cells assessed as body weight loss at 40 mg/kg, ip administered qd 3 times per week for 2 weeks; assay type: organism-based, A-431; set-up: dose 40 mg/kg, route intraperitoneal; settings: in vivo, 336 h; procedure, shortened: as §4
Plasma [7] = assay: Prodrug conversion in mouse plasma assessed as drug concentration at 0.5 hrs; assay type: ADME, cell-free; procedure, shortened: as §2
[8] = Solubility in water; assay type: physicochemical; settings: buffer
[9] = Chemical stability in aqueous buffer containing 5% DMSO and 5% tween 80 at pH 6.8 assessed as compound recovery in anoxic conditions after 24 hrs by UPLC analysis; assay type: physicochemical; settings: read-out: Stability; procedure, shortened: as §3
NCI-H460 [10] = assay: Antiproliferative activity against human NCI-H460 cells incubated for 24 hrs drug exposure measured after 48 hrs of recovery by sulforhodamine B assay; assay type: functional, cell-based
[11] = Chemical stability in aqueous buffer containing 5% DMSO and 5% tween 80 at pH 7.4 assessed as compound recovery in anoxic conditions after 24 hrs by UPLC analysis; assay type: physicochemical; settings: read-out: Stability; procedure, shortened: as §3
Plasma [12] = assay: Prodrug conversion in mouse plasma assessed as drug concentration at 6 hrs; assay type: ADME, cell-free; procedure, shortened: as §2
Plasma [13] = assay: Prodrug conversion in mouse plasma assessed as drug concentration at 6 hrs in presence of esterase inhibitor PMSF; assay type: ADME, cell-free; procedure, shortened: as §2
[14] = Chemical stability in aqueous buffer containing 5% DMSO and 5% tween 80 at pH 1.2 assessed as compound recovery in anoxic conditions after 3 hrs by UPLC analysis; assay type: physicochemical; settings: read-out: Stability; procedure, shortened: as §3
A-431 [15] = assay: Antitumor activity against human A431 cells xenografted in nude CD1 mouse assessed as tumor volume inhibition at 40 mg/kg, po administered qd 3 times per week for 2 weeks relative to control; assay type: functional; settings: A-431, 336 h, read-out: TGI; procedure, shortened: as §1
A-431 [16] = assay: Antiproliferative activity against human A431 cells incubated for 24 hrs drug exposure measured after 48 hrs of recovery by sulforhodamine B assay; assay type: functional, cell-based
Mus musculus [17] = assay: Toxicity in nude CD1 mouse xenografted with human A431 cells assessed as body weight loss at 37 mg/kg, po administered qd 3 times per week for 2 weeks; assay type: organism-based, A-431; set-up: dose 37 mg/kg, route oral; settings: in vivo, 336 h; procedure, shortened: as §4
[18] = Chemical stability in aqueous buffer containing 5% DMSO and 5% tween 80 at pH 7.4 assessed as compound recovery in anoxic conditions after 6 hrs by UPLC analysis; assay type: physicochemical; settings: read-out: Stability; procedure, shortened: as §3
A-431 [19] = assay: Antitumor activity against human A431 cells xenografted in nude CD1 mouse assessed as tumor volume inhibition at 37 mg/kg, ip administered qd 3 times per week for 2 weeks relative to control; assay type: functional; settings: A-431, ip, 336 h, route intraperitoneal, read-out: TGI; procedure, shortened: as §1
A-431 [20] = assay: Antitumor activity against human A431 cells xenografted in nude CD1 mouse assessed as tumor volume inhibition at 37 mg/kg, po administered qd 3 times per week for 2 weeks relative to control; assay type: functional; settings: A-431, 336 h, read-out: TGI; procedure, shortened: as §1
Mus musculus [21] = assay: Toxicity in nude CD1 mouse xenografted with human A431 cells assessed as body weight loss at 37 mg/kg, ip administered qd 3 times per week for 2 weeks; assay type: organism-based, A-431; set-up: dose 37 mg/kg, route intraperitoneal; settings: in vivo, 336 h; procedure, shortened: as §4
A-431 [22] = assay: Antitumor activity against human A431 cells xenografted in nude CD1 mouse assessed as tumor volume inhibition at 25 mg/kg, po administered qd 3 times per week for 2 weeks relative to control; assay type: functional; settings: A-431, 336 h, read-out: TGI
Procedure, shortened: (§5)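 CD1 nude mice given s.c. right-flank NCI-H460 (3 × 10⁶) or A431 (5 × 10⁶) cells from culture on day 0; eight mice per group. Dosing began day 3 at ~50 mm³ tumors; vehicle 10% DMSO, 9% HPBCD, 14.4% PEG1000 in water. Diameters taken biweekly by caliper; mice weighed daily, maximum BWL% reported; Mann–Whitney versus vehicle.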

NCI-H460 [23] = assay: Antitumor activity against human NCI-H460 cells xenografted in nude CD1 mouse assessed as tumor volume inhibition at 13 mg/kg, iv administered qd 3 times per week for 2 weeks relative to control; assay type: functional; settings: NCI-H460, 336 h, read-out: TGI; procedure, shortened: as §5
[24] = Toxicity in iv dosed nude CD1 mouse xenografted with human A431 cells assessed as mortality administered qd 3 times per week for 2 weeks; assay type: organism-based, A-431; settings: in vivo
Mus musculus [25] = assay: Toxicity in nude CD1 mouse xenografted with human A431 cells assessed as body weight loss at 25 mg/kg, po administered qd 3 times per week for 2 weeks; assay type: organism-based, A-431; set-up: dose 25 mg/kg, route oral; settings: in vivo, 336 h; procedure, shortened: as §5
NCI-H460 [26] = assay: Antitumor activity against human NCI-H460 cells xenografted in nude CD1 mouse assessed as tumor volume inhibition at 25 mg/kg, po administered qd 3 times per week for 2 weeks relative to control; assay type: functional; settings: NCI-H460, 336 h, read-out: TGI; procedure, shortened: as §5
Mus musculus [27] = assay: Toxicity in nude CD1 mouse xenografted with human NCI-H460 NSCLC cells assessed as body weight loss at 13 mg/kg, iv administered qd 3 times per week for 2 weeks; assay type: organism-based; set-up: dose 13 mg/kg, route intravenous; settings: in vivo, 336 h; procedure, shortened: as §5
[28] = Toxicity in po dosed nude CD1 mouse xenografted with human A431 cells assessed as mortality administered qd 3 times per week for 2 weeks; assay type: organism-based, A-431; settings: in vivo
Mus musculus [29] = assay: Toxicity in nude CD1 mouse xenografted with human NCI-H460 NSCLC cells assessed as body weight loss at 25 mg/kg, po administered qd 3 times per week for 2 weeks; assay type: organism-based; set-up: dose 25 mg/kg, route oral; settings: in vivo, 336 h; procedure, shortened: as §5
A-431 [30] = assay: Antitumor activity against human A431 cells xenografted in nude CD1 mouse assessed as tumor volume inhibition at 35 mg/kg, ip administered qd 3 times per week for 2 weeks relative to control; assay type: functional; settings: A-431, ip, 336 h, route intraperitoneal, read-out: TGI; procedure, shortened: as §1
Mus musculus [31] = assay: Toxicity in nude CD1 mouse xenografted with human A431 cells assessed as body weight loss at 35 mg/kg, ip administered qd 3 times per week for 2 weeks; assay type: organism-based, A-431; set-up: dose 35 mg/kg, route intraperitoneal; settings: in vivo, 336 h; procedure, shortened: as §4
A-431 [32] = assay: Antitumor activity against human A431 cells xenografted in nude CD1 mouse assessed as tumor volume inhibition at 35 mg/kg, po administered qd 3 times per week for 2 weeks relative to control; assay type: functional; settings: A-431, 336 h, read-out: TGI; procedure, shortened: as §1
Mus musculus [33] = assay: Toxicity in nude CD1 mouse xenografted with human A431 cells assessed as body weight loss at 35 mg/kg, po administered qd 3 times per week for 2 weeks; assay type: organism-based, A-431; set-up: dose 35 mg/kg, route oral; settings: in vivo, 336 h; procedure, shortened: as §4

| SMILES | Stability [3] | solubility [8] | remaining at 24 h [9] [%] | IC50 (NCI-H460 [10]) [µM] | remaining at 24 h [11] [%] | remaining at 3 h [14] [%] | IC50 (A-431 [16]) [µM] | further results |
| --- | --- | --- | --- | --- | --- | --- | --- | --- |
| Cl.O=C(O)/C=C/c1ccc(-c2ccc(OC(=O)N3CCC(N4CCCCC4)CC3)c(C34CC5CC(CC(C5)C3)C4)c2)cc1 | Stable | Insoluble | > 99 | > 10 | > 99 | > 99 | > 10 | inhibition in vivo at 40 mg/kg (A-431 [1]): 26%; Drug metabolism (Plasma [2]): 100%; Drug metabolism (Plasma [4]): 100%; Activity (Mus musculus [5]): 4%; Activity (Mus musculus [6]): 0%; Drug metabolism (Plasma [7]): 100%; Drug metabolism (Plasma [12]): 100%; Drug metabolism (Plasma [13]): 4.13%; inhibition in vivo at 40 mg/kg (A-431 [15]): 22% |
| Cl.O=C(O)/C=C/c1ccc(-c2ccc(OC(=O)NCCN3CCOCC3)c(C34CC5CC(CC(C5)C3)C4)c2)cc1 | Stable | Insoluble | > 99 | 0.92 | 85 | > 99 | 1.4 | Activity (Mus musculus [17]): 0%; remaining at 6 h [18]: > 99%; inhibition in vivo at 37 mg/kg (A-431 [19]): 21%; inhibition in vivo at 37 mg/kg (A-431 [20]): 0%; Activity (Mus musculus [21]): 0% |
| O=C(O)/C=C/c1ccc(-c2ccc(O)c(C34CC5CC(CC(C5)C3)C4)c2)cc1 [ADAROTENE] | Stable | Insoluble | > 99 | 0.2 | > 99 | > 99 | 0.12 | inhibition in vivo at 25 mg/kg (A-431 [22]): 36%; inhibition in vivo at 13 mg/kg (NCI-H460 [23]): 37%; MTD at 336 h [24]: 13 mg/kg; Activity (Mus musculus [25]): 12%; inhibition in vivo at 25 mg/kg (NCI-H460 [26]): 34%; Activity (Mus musculus [27]): 8%; MTD at 336 h [28]: 25 mg/kg; Activity (Mus musculus [29]): 9% |
| Cl.NCCCCNC(=O)Oc1ccc(-c2ccc(/C=C/C(=O)O)cc2)cc1C12CC3CC(CC(C3)C1)C2 | Stable | Insoluble | > 99 | 2.6 | > 99 | > 99 | 3.4 | inhibition in vivo at 35 mg/kg (A-431 [30]): 1%; Activity (Mus musculus [31]): 6%; inhibition in vivo at 35 mg/kg (A-431 [32]): 0%; Activity (Mus musculus [33]): 3% |
